The results in this text go back to ChEMBL document CHEMBL4145619, “Computer-Assisted Discovery of Retinoid X Receptor Modulating Natural Products and Isofunctional Mimetics” (J Med Chem, 2018).

Assay type in all cases: cell-based
Data set [1] has as its target T1, Retinoic acid receptor RXR-alpha (Homo sapiens, UniProt P19793).
T1 sequence (P19793 whole entry): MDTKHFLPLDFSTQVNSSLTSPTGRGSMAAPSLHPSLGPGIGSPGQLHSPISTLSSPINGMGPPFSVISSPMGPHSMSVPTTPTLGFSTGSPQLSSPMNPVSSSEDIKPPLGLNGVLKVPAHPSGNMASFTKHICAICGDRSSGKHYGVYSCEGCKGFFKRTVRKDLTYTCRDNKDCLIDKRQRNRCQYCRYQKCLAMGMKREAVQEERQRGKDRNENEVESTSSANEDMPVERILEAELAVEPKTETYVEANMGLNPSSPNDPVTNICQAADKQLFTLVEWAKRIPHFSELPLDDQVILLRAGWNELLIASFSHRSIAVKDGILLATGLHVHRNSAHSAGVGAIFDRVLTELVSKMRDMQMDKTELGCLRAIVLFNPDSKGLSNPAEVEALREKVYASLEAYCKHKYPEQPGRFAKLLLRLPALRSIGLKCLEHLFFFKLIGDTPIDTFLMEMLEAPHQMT
Nature of the data set: Transactivation of human Gal4-fused RXRalpha LBD expressed in HEK293T cells after 12 to 14 hrs by dual-glo luciferase assay. Put shortly:
(§1)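 Gal4-hybrid reporter gene assay in HEK293T cells with the RXRα, RXRβ or RXRγ construct. Dose–response curves give EC50 and fold activation as mean ± SEM from n ≥ 4 independent experiments in duplicate.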

In data set [2] the target is T2, Retinoic acid receptor RXR-alpha (Homo sapiens) (UniProt P19793).
T2 sequence (whole entry): T1 sequence (P19793 whole entry)
The experiment in a line: Transactivation of human Gal4-fused RXRalpha LBD expressed in HEK293T cells after 12 to 14 hrs by dual-glo luciferase assay relative to bexarotene.

Data set [3] deals with T3, Retinoic acid receptor RXR-beta (Homo sapiens, UniProt P28702).
T3 sequence (P28702 whole entry): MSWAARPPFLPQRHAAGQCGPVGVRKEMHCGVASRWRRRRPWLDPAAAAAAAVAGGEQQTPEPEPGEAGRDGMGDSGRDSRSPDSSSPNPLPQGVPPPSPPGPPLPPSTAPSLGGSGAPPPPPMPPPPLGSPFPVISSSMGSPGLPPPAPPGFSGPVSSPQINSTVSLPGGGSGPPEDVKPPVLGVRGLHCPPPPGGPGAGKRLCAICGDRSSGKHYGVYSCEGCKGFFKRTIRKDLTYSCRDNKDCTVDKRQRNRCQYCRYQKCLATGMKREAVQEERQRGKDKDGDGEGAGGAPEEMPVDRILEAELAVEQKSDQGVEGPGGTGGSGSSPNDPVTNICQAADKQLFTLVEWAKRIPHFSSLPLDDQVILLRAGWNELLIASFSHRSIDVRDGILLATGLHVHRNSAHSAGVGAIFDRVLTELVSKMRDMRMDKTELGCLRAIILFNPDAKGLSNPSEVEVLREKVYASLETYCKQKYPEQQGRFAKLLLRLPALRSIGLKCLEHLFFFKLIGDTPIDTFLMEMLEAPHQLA
Nature of the data set: Transactivation of human Gal4-fused RXRbeta LBD expressed in HEK293T cells after 12 to 14 hrs by dual-glo luciferase assay. Put shortly:
as §1

Data set [4] addresses T4, Retinoic acid receptor RXR-beta (Homo sapiens) (UniProt P28702).
T4 sequence (whole entry): T3 sequence (P28702 whole entry)
Nature of the data set: Transactivation of human Gal4-fused RXRbeta LBD expressed in HEK293T cells after 12 to 14 hrs by dual-glo luciferase assay relative to bexarotene.

Data set [5] concerns the target T5, Retinoic acid receptor RXR-gamma (Homo sapiens, UniProt P48443).
T5 sequence (P48443 whole entry): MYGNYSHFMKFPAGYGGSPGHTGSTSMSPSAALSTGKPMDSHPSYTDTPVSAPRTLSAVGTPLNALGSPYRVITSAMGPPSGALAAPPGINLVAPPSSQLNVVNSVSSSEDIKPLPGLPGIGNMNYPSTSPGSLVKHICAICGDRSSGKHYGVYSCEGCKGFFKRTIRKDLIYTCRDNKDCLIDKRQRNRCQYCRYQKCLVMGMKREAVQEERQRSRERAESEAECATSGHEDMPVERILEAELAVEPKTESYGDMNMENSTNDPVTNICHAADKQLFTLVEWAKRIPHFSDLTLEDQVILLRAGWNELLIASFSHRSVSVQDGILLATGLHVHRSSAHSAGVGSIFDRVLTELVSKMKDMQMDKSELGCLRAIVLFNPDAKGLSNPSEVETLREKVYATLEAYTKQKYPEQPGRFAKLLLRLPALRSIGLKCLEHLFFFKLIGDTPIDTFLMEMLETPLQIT
The experiment in a line: Transactivation of human Gal4-fused RXRgamma LBD expressed in HEK293T cells after 12 to 14 hrs by dual-glo luciferase assay. In a few lines:
as §1

Data set [6] deals with T6, Retinoic acid receptor RXR-gamma (Homo sapiens) (UniProt P48443).
T6 sequence (whole entry): T5 sequence (P48443 whole entry)
Nature of the data set: Transactivation of human Gal4-fused RXRgamma LBD expressed in HEK293T cells after 12 to 14 hrs by dual-glo luciferase assay relative to bexarotene.

The target of data set [7] is T6, Retinoic acid receptor RXR-gamma (Homo sapiens). The experiment in a line: Transactivation of human Gal4-fused RXRgamma LBD expressed in HEK293T cells at 50 uM after 12 to 14 hrs by dual-glo luciferase assay.
For data set [8], the target named is T2, Retinoic acid receptor RXR-alpha (Homo sapiens). Nature of the data set: Transactivation of human Gal4-fused RXRalpha LBD expressed in HEK293T cells at 30 uM after 12 to 14 hrs by dual-glo luciferase assay. Put shortly:
(§2)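 Single-concentration selectivity profiling in Gal4-hybrid reporter gene assays in HEK293T cells. Each nuclear receptor construct (RAR, PPAR, LXR, FXR, CAR, VDR, PXR, RXR) was tested at 30 μM.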

The target in data set [9] is T7, Peroxisome proliferator-activated receptor gamma (Homo sapiens) (UniProt P37231).
T7 sequence (whole entry): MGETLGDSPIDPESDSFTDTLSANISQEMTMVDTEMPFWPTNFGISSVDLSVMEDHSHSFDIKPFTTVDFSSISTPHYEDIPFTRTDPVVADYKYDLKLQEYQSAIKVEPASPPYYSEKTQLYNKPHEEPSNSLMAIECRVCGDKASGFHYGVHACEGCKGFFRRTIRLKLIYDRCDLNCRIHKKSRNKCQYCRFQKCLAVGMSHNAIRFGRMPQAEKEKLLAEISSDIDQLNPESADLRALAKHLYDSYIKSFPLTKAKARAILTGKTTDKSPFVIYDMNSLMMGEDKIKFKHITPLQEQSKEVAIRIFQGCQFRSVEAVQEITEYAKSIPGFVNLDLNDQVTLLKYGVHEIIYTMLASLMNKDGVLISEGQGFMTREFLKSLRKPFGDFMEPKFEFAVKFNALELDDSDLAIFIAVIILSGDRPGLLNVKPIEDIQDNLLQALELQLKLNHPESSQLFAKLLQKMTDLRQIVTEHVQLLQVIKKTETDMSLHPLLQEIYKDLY
The experiment in a line: Transactivation of human Gal4-fused PPARgamma LBD expressed in HEK293T cells at 30 uM after 12 to 14 hrs by dual-glo luciferase assay. Put shortly: as §2

The test system of data set [10] is HepG2. Nature of the data set: Cytotoxicity against human HepG2 cells assessed as reduction in cell viability up to 100 uM after 48 hrs by WST1 assay. The note with it: hepg2, 48 h.
Data set [11] deals with T8, Retinoid X receptor (Homo sapiens) (UniProt P28702+P48443+P19793). Nature of the data set: Transactivation of RXR in human HepG2 cells assessed as induction of ABCA1 mRNA expression at 30 uM after 8 hrs by qRT-PCR analysis. In a few lines:
(§3)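 HepG2 cells were treated and ABCA1 or ApoE mRNA levels measured. Results are given as mean fold induction versus 0.1% DMSO vehicle ± SEM, n = 3. Significance was set at p < 0.05, 0.01 or 0.001.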
In general terms: Quantitative PCR measures a nucleic acid by following its amplification.

Data set [12] addresses T8, Retinoid X receptor (Homo sapiens). Nature of the data set: Transactivation of RXR in human HepG2 cells assessed as induction of apoE mRNA expression at 30 uM after 8 hrs by qRT-PCR analysis. In a few lines: as §3
The target of data set [13] is T2, Retinoic acid receptor RXR-alpha (Homo sapiens). Nature of the data set: Transactivation of human Gal4-fused RXRalpha LBD expressed in HEK293T cells at 50 uM after 12 to 14 hrs by dual-glo luciferase assay.
Data set [14] deals with T8, Retinoid X receptor (Homo sapiens). The experiment in a line: Transactivation of RXR in human HepG2 cells assessed as induction of ABCA1 mRNA expression at 10 uM after 8 hrs by qRT-PCR analysis. In a few lines: as §3
Data set [15] has the same target. The experiment in a line: Transactivation of RXR in human HepG2 cells assessed as induction of apoE mRNA expression at 10 uM after 8 hrs by qRT-PCR analysis. Put shortly: as §3
Data set [16] concerns the target T4, Retinoic acid receptor RXR-beta (Homo sapiens). The experiment in a line: Transactivation of human Gal4-fused RXRbeta LBD expressed in HEK293T cells at 50 uM after 12 to 14 hrs by dual-glo luciferase assay.

Calls of active or inactive are those of the source. No cut-off for these calls is given here.

In the case of `Cc1ccc(C)n1-c1ccc(CCCC(=O)O)cc1`, the results for the EC50 in data set [1], in [3] and in data set [5] were 4.3 µM, 6.6 µM and 24.8 µM, respectively. The fold change (FC) came to 31 in data set [2], 48 in [4] and 11 in data set [6].
For `Cc1ccc(C)n1-c1ccc(SCC(=O)O)cc1`, the EC50 in [1] and in [3] was over 30 µM each time. For the same compound, the result in data set [7] was inactive.
As for `CC(C)c1ccc2c(c1)CC[C@H]1[C@](C)(C(=O)O)CCC[C@]21C` [DEHYDROABIETIC ACID], the result in [8], in data set [9], in [11] and in data set [12] was Active. Further, the EC50 in data set [1], in [3] and in data set [5] was 42 µM in each case. The fold change (FC) was 9 in [2], 6 in data set [4] and 6 in [6]. In data set [10], the Activity result is “Toxic”.
On to `CC(C)=C(C)c1ccc(-c2cnc(CCC(=O)O)o2)cc1`, for which the EC50 (commonly the concentration at which the effect is half-maximal) in [1] was 8 µM; in [3], 16 µM; in data set [5], 14 µM. For the same compound, the figures for the fold change (FC) in data set [2], in data set [4] and in data set [6] were 2.8, 3.2 and 2, respectively.
Take `Cc1c2c(n(C[C@H]3CC[C@H](C(=O)O)CC3)c1C)CCC(F)(F)C2`: the EC50 was determined as 24 µM in [1], 27.1 µM in data set [3] and 50 µM in data set [5]. In addition, the fold change (FC) in data set [2] was found to be 69; in [4] it was 99; in [6] it was 18.
For `Cc1c2c(n(-c3ccc(CCCC(=O)O)cc3)c1C)CCC(F)(F)C2`, the EC50 was determined as 9.1 µM in [1], 2.2 µM in data set [3] and 2.5 µM in [5]. Besides, the values for the fold change (FC) in data set [2], in [4] and in data set [6] were 56, 64 and 7, respectively.
Regarding `C/C=C/c1ccc2c(c1)[C@@H](C)[C@H](c1ccc(O)cc1)O2`, the result in [13] was inactive.
For `Cc1c2c(n(-c3ccc(CC(=O)O)cc3)c1C)CCC(F)(F)C2`, the fold change (FC) in data set [2] is 69; in [4] it was 121; in data set [6] it was 44. The result in data set [14] and in data set [15] was Active.
Regarding `CCC(C)[C@@H]1C(=O)/C(=C(/O)[C@@H]2[C@@H]3[C@H](C)C[C@H](C)C[C@@H]3C=C[C@@H]2[C@]2(C)O[C@H]2C)C(=O)N1C` (some centres undefined), the outcome in data set [13] was inactive.
Regarding `Cc1ccc(-n2c(C)c(C)c3c2CCC(F)(F)C3)cc1O`, the values for the EC50 in data set [1], in [3] and in data set [5] were 23.6 µM, 13.9 µM and 27.2 µM, respectively. The fold change (FC) in data set [2] is 26; in [4] it was 30; in [6] it was 11.
On to `C=C[C@@]1(C)CC[C@H]2C(=CC[C@@H]3[C@]2(C)CCC[C@@]3(C)C(=O)O)C1` [ISOPIMARIC ACID], for which the outcome in [8], in [11] and in data set [12] was Active. Besides, the EC50 in [1] amounted to 26 µM; in data set [3], 32 µM; in data set [5], 33 µM. Moreover, the fold change (FC) was 13 in data set [2], 7 in data set [4] and 7 in data set [6]. Besides, the Activity result in [10] is reported as “Toxic”.
Turning to `Cc1ccc(C)n1C(CC1CCCC1)C(=O)O` (centres undefined), the outcome in data set [13], in data set [16] and in [7] was inactive.
